This passage reports Km, Vmax and Ki results from ChEMBL document CHEMBL3244227, “Hexofuranosyladenine nucleosides as substrates and inhibitors of calf intestinal adenosine deaminase” (J Med Chem, 1979).

Active and inactive are the calls of the source. No cut-off for these calls is given here.

The species named for the first assay is Bos taurus. The experiment in a line: Activity at calf intestinal adenosine deaminase type 1 by spectrophotometric assay.
Details: not given
Broadly, the Km is the substrate concentration at which the rate is half of its maximum. As usually defined, the Vmax is the rate approached at saturating substrate. In the case of `Nc1ncnc2c1ncn2[C@@H]1O[C@H]([C@@H](O)CO)[C@H](O)[C@H]1O`, the Km is 260 µM and the maximum rate (Vmax) is 0.178 µmol/min/mg.

Take `C[C@H](O)[C@H]1O[C@H](n2cnc3c(N)ncnc32)[C@@H](O)[C@@H]1O`: the Km result is “inactive” and the Vmax entry is “inactive”.

With `C[C@@H](O)[C@H]1O[C@@H](n2cnc3c(N)ncnc32)[C@H](O)[C@@H]1O`, the Km was 78 µM and the maximal velocity (Vmax) turned out to be 0.792 µmol/min/mg.

Take `C[C@H](O)[C@H]1O[C@@H](n2cnc3c(N)ncnc32)[C@H](O)[C@H]1O`: the Michaelis-Menten constant (Km) worked out at 320 µM and the Vmax was found to be 25 µmol/min/mg.

As to `C[C@H](O)[C@@H]1O[C@H](n2cnc3c(N)ncnc32)[C@@H](O)[C@@H]1O`, the Km result is “inactive” and the Vmax entry is “inactive”.

Turning to `C[C@@H](O)[C@@H]1O[C@@H](n2cnc3c(N)ncnc32)[C@H](O)[C@H]1O`, the Km was 230 µM and the Vmax was 0.105 µmol/min/mg.

For the compound `Nc1ncnc2c1ncn2[C@H]1O[C@@H]([C@H](O)CO)[C@@H](O)[C@@H]1O`, the Km result is “inactive” and the Vmax entry is “inactive”.

Regarding `C[C@H](O)[C@@H]1O[C@@H](n2cnc3c(N)ncnc32)[C@H](O)[C@@H]1O`, the Km worked out at 670 µM and the Vmax was 0.326 µmol/min/mg.

Take `C[C@@H](O)[C@H]1O[C@H](n2cnc3c(N)ncnc32)[C@@H](O)[C@@H]1O`: the Km entry was “inactive” and the Vmax entry was “inactive”.

Take `C[C@@H](O)[C@@H]1O[C@H](n2cnc3c(N)ncnc32)[C@@H](O)[C@@H]1O`: the Km entry is “inactive” and the Vmax result is “inactive”.

With `C[C@@H](O)[C@@H]1O[C@@H](n2cnc3c(N)ncnc32)[C@H](O)[C@@H]1O`, the Km entry was “inactive” and the Vmax result is “inactive”.

Turning to `Nc1ncnc2c1ncn2[C@@H]1O[C@H](CO)[C@@H](O)[C@H]1O`, the maximum rate (Vmax) amounted to 220 µmol/min/mg.

Consider `C[C@H](O)[C@H]1O[C@@H](n2cnc3c(N)ncnc32)[C@H](O)[C@@H]1O`, for which the Km is 21 µM and the Vmax is 61 µmol/min/mg.

Take `Nc1ncnc2c1ncn2[C@@H]1O[C@@H]([C@@H](O)CO)[C@@H](O)[C@H]1O`: the Km was 280 µM and the Vmax amounted to 0.092 µmol/min/mg.

Test system in a further assay: not listed separately
The experiment in a line: Inhibition of calf intestinal adenosine deaminase type 1 by spectrophotometric assay. More on the design: species or system Bos taurus.
Details: not given
A digest of the protocol:
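Commercial calf intestinal adenosine deaminase (type I) was assayed with adenosine as substrate plus the analogue, both in 0.05 M phosphate buffer, pH 7.0, at 25 °C. Mode of inhibition and Ki were derived from the kinetics.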
The Ki is a measure of affinity in units of concentration, obtained from inhibition or displacement. For `Nc1ncnc2c1ncn2[C@H]1O[C@@H]([C@H](O)CO)[C@@H](O)[C@@H]1O`, the Ki entry is on record as “Not Active”.

Staying with this assay, now noted: read-out: Ki.
For `Nc1ncnc2c1ncn2[C@@H]1O[C@H]([C@@H](O)CO)[C@H](O)[C@H]1O`, the inhibition constant Ki amounted to 180 µM.

With `Nc1ncnc2c1ncn2[C@@H]1O[C@H]([C@H](O)CO)[C@H](O)[C@@H]1O`, the Ki was 670 µM.

Regarding `Nc1ncnc2c1ncn2[C@H]1O[C@H]([C@@H](O)CO)[C@H](O)[C@@H]1O`, the Ki worked out at 120 µM.

Take `Nc1ncnc2c1ncn2[C@H]1O[C@H]([C@H](O)CO)[C@H](O)[C@@H]1O`: the Ki came to 240 µM.

For `Nc1ncnc2c1ncn2[C@@H]1O[C@@H]([C@@H](O)CO)[C@@H](O)[C@H]1O`, the inhibition constant (Ki) came out at 120 µM.
